Published values collected from several papers.
CYP1A2: Cytochrome P450 1A2 (CYP1A2, Homo sapiens, UniProt P05177)

COc1ccc([C@@H]2CN(C(=O)[C@@H](O)CO)C[C@@]2(C)[C@@H](C)O)cc1OC1CN(c2ccc(C)cn2)C1
Vd/F (human, plasma; oral, 30 mg, single dose, healthy volunteers): 84.3 L

Cn1cnc2c1c(=O)n(CC(=O)Nc1c(Cl)cccc1Cl)c(=O)n2C
viability (Vero; cell growth or viability, MTT; 1000 µg/mL): 7.99%

O=S(=O)(NNc1nnc(Cl)c2ccccc12)c1ccc(F)cc1
viability (Vero; cell growth or viability, MTT; 31.25 µg/mL): 99.8%

COC(=O)C1CCN(C(=O)c2ccc(N(CCCO)Cc3cnc4nc(N)nc(N)c4n3)cc2)CC1
inhibition (Cytochrome P450 3A4 (CYP3A4, Homo sapiens, UniProt P08684); enzyme activity, inhibitor, luciferase; 10 µM): -2.09%

Cc1cc(Nc2cc(N3CCN(C)CC3)nc(/C=C/c3ccccc3)n2)n[nH]1
Vd/F (human, plasma; oral, 80 mg/m², multiple doses, patients): 748 L

CC(C)(C)c1ccc(O)c(CN(Cc2cc(C(C)(C)C)ccc2O)C2CCC(NC(N)=O)CC2)c1 (stereo not shown)
Cmax (male C57BL/6 mouse, brain; intraperitoneal, 5 mg/kg, single dose): 609 ng/g

COC(=O)C1CCN(C(=O)c2ccc(NCc3cnc4nc(N)nc(N)c4n3)cn2)CC1
inhibition (CYP1A2; enzyme activity, inhibitor, luciferase; 10 µM): -8.69%

CCNc1nc(Nc2ccc(F)c(Cl)c2)c2ccccc2n1
viability (Vero; cell growth or viability, MTT; 31.25 µg/mL): 100%

COc1cc(C(=O)NC2CCN(C)CC2)c(F)cc1Nc1ncc(C(F)(F)F)c(Oc2cccc3c2C(=O)N(C)C3)n1
Vd/F (human, plasma; oral, 10 mg, single dose, patients): 873 L

COC(=O)C1CCN(C(=O)c2cccc(NCc3cnc4nc(N)nc(N)c4n3)c2)CC1
inhibition (CYP1A2; enzyme activity, inhibitor, luciferase; 10 µM): -15.2%
